Laboratory results reported in ChEMBL document CHEMBL3580648, “Dimeric Abietane Diterpenoids and Sesquiterpenoid Lactones from Teucrium viscidum” (J Nat Prod, 2015).
Counter-ions that a name gives are not always drawn.

Key:
[1] = Cytotoxic activity against human BGC823 cells by MTT method; type: functional, cell-based; settings: BGC-823
Summary of the method: (§1)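 MTT assay on the cancer cell line. IC50 taken as the concentration that cuts absorbance to 50% of control. Values are means of three independent experiments.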

HCT-116 = assay: Cytotoxic activity against human HCT116 cells by MTT method; type: functional, cell-based; summary of the method: as §1
[2] = Inhibition of Saccharomyces cerevisiae alpha-glucosidase pre-incubated for 10 mins at 25 degC before addition of p-nitrophenyl-alpha-D-glucopyranoside substrate by UV absorption based assay
Summary of the method: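 Yeast α-glucosidase at 1.0 U/mL in 0.1 M K3PO4 buffer, pH 6.9, mixed with test compound in DMSO. Preincubated 10 min at 25 °C, then started with PNPG (5.0 mM solution in the same buffer). A405 was read at once and again after 5 min at 25 °C. ΔA was compared with a DMSO control to give % inhibition and IC50, as means of three independent experiments.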

[3] = Cytotoxic activity against human H460 cells by MTT method; type: functional, cell-based; settings: NCI-H460; summary of the method: as §1
HepG2 = assay: Cytotoxic activity against human HepG2 cells by MTT method; type: functional, cell-based; summary of the method: as §1
HeLa = assay: Cytotoxic activity against human HeLa cells by MTT method; type: functional, cell-based; summary of the method: as §1

| SMILES | IC50 [2] | IC50 [1] | IC50 (HCT-116) | IC50 [3] | IC50 (HepG2) | IC50 (HeLa) |
| --- | --- | --- | --- | --- | --- | --- |
| CC(C)c1cc2c(c(O)c1O)[C@]13CO[C@H]2C[C@H]1C(C)(C)C[C@H](O)C3 | > 1000 µM | > 10 µM | > 10 µM | > 10 µM | > 10 µM | > 10 µM |
| CC(C)C1=C[C@@]23Oc4c(C(C)C)cc5c(c4O[C@]2(C(=O)C1=O)C12COC3C[C@H]1C(C)(C)C[C@H](O)C2)C12COC5C[C@H]1C(C)(C)C[C@H](O)C2 (stereo not given in full) | > 1000 µM | > 10 µM | > 10 µM | > 10 µM | > 10 µM | > 10 µM |
| CC(=O)O[C@H]1C[C@@H](O)[C@@]2(C)C[C@@]3(O)OC(=O)C(C)=C3C[C@@H]2[C@H]1C | > 1000 µM | > 10 µM | > 10 µM | > 10 µM | > 10 µM | > 10 µM |
| CC(=O)O[C@@H]1C[C@H](O)[C@H](C)[C@H]2CC3=C(C)C(=O)O[C@]3(O)C[C@@]21C | > 1000 µM | > 10 µM | > 10 µM | > 10 µM | > 10 µM | > 10 µM |
| CC1=C2C[C@@H]3[C@@H](C)[C@@H](O)C[C@@H](O)[C@@]3(C)C[C@@]2(O)OC1=O | > 1000 µM | > 10 µM | > 10 µM | > 10 µM | > 10 µM | > 10 µM |
| CC(=O)O[C@@H]1C(=O)C=C(C)[C@@H]2CC3=C(C)C(=O)O[C@@]3(O)C[C@@]12C | > 1000 µM | > 10 µM | > 10 µM | > 10 µM | > 10 µM | > 10 µM |
| COc1cccc2c1C(=O)c1c(O)c3c(c(O)c1C2=O)C[C@@](O)(C(=O)CO)C[C@@H]3O[C@H]1C[C@H](N)[C@H](O)[C@H](C)O1 [DOXORUBICIN HYDROCHLORIDE] | – | 0.76 µM | – | 0.24 µM | 0.24 µM | 0.72 µM |

The next lines start with results.

| IC50 [2] | SMILES | IC50 [1] | IC50 (HCT-116) | IC50 [3] | IC50 (HepG2) | IC50 (HeLa) |
| --- | --- | --- | --- | --- | --- | --- |
| > 1000 µM | CC(C)C1=CC2=C(C(=O)C1=O)[C@]13CO[C@H]2C[C@H]1C(C)(C)C[C@H](O)C3 | > 10 µM | 7.3 µM | > 10 µM | > 10 µM | > 10 µM |
| > 1000 µM | CC(C)C1=C[C@]23Oc4c(C(C)C)cc5c(c4O[C@@]2(C(=O)C1=O)C12COC3C[C@H]1C(C)(C)C[C@H](O)C2)C12COC5C[C@H]1C(C)(C)C[C@H](O)C2 (stereo not given in full) | 4.8 µM | 6.3 µM | 8.5 µM | 5.2 µM | 5.2 µM |
| 568 µM | CC1=CC(=O)[C@@H](O)[C@]2(C)C[C@]3(O)OC(=O)C(C)=C3C[C@@H]12 | > 10 µM | > 10 µM | > 10 µM | > 10 µM | > 10 µM |
| 300 µM | CC(=O)O[C@@H]1C(=O)C=C(C)[C@]2(O)CC3=C(C)C(=O)O[C@@]3(O)C[C@@]12C | > 10 µM | > 10 µM | > 10 µM | > 10 µM | > 10 µM |
| 169 µM | C[C@H]1O[C@H](O[C@H]2[C@H](O)[C@@H](O)[C@@H](O[C@H]3[C@H](O)[C@@H](O)C(O)O[C@@H]3CO)O[C@@H]2CO)[C@H](O)[C@@H](O)[C@@H]1N[C@H]1C=C(CO)[C@@H](O)[C@H](O)[C@H]1O (stereo not given in full) [ACARBOSE] | – | – | – | – | – |
